High-throughput results: PubChem BioAssay, Broad Institute
HIV Env fusion = HIV envelope-mediated fusion inhibition; inhibition, % at 12.3 µM; HeLa-JRFL Env/CEM21 cell fusion, luciferase; AID 651610; 360,000 tested, 1.1% active;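 active means mean replicate inhibition score of at least 50 and every replicate individually at or above 50; inconclusive means only one of the two criteria met; inactive means mean below 50 and not all replicates reaching 50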
AF4-AF9 inh = blocks AF4 peptide binding to human AF9 | inhibition, % at 10 µM | AID 651704 | AlphaScreen, biotin-AF4 peptide binding to FLAG-AF9 | 350,000 tested, 0.47% active | P42568;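 active means every replicate reaching a set inhibition limit, whatever the replicate mean, cut at about 25% in these data; inconclusive means mean inhibition reaches that limit but some replicates miss it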
Target sequence (P42568 whole entry, looked up): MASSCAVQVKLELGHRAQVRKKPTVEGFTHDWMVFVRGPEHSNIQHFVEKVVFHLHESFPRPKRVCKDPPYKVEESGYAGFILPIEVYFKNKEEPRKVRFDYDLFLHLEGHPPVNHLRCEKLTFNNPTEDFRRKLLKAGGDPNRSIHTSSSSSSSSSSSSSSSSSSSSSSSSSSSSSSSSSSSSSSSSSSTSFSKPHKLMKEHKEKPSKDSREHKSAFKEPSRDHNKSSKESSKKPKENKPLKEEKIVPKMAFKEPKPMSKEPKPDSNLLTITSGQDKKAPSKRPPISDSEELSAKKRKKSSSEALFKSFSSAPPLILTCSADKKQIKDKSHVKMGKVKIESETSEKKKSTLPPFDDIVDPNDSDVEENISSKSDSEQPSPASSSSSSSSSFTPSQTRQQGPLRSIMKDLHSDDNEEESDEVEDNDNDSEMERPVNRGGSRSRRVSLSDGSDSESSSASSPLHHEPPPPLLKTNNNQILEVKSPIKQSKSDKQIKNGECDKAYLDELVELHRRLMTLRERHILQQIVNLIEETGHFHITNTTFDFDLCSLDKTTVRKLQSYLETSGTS
N-glyco inh = N-linked glycosylation inhibition | D54 ERlucT glycosylation luciferase reporter, 24 h; percent of 100 nM tunicamycin response | reporter increase, % at 12.5 µM | 360,000 tested, 0.23% active;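 active means mean luciferase reporter signal, scaled so untreated is 0 and the glycosylation-blocking control 100, at or above a set limit in every replicate; inconclusive means mean reaches the limit but not every replicate does; inactive means mean below the limit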;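 further: luciferase carries N-glycosylation sites so blocking glycosylation raises the light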
EWS-Fli inh = blocks EWS/Fli oncoprotein-driven transcription. A673 NR0B1-luciferase reporter, viability-normalised. inhibition, % at 12.6 µM. 350,000 tested, 0.67% active. AID 651661;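 active means mean inhibition of at least 50% after viability correction, with every replicate also passing that limit; inconclusive means mean reaches 50% but only one of two replicates passes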;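 further: firefly luciferase signal divided by Alamar Blue viability fluorescence both relative to DMSO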
PAX8 inh HTS = PAX8 transcriptional activity inhibition | RMG-I TPO-luciferase reporter, SteadyGlo, 24 h | AID 652154 | inhibition, % at 12.6 µM | 360,000 tested, 1.2% active;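 active means mean replicate inhibition at least 60% with every replicate also reaching 60%; inconclusive means only one of the two criteria is met; inactive means mean below 60% and not all replicates reaching 60%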;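 further: luciferase light reporting Pax8 driven TPO promoter activity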
FN deposition inh = fibronectin deposition inhibition | AH1F fibroblasts, Alexa488-fibronectin deposition fluorescence, overnight | inhibition, % at 12.6 µM | 350,000 tested, 0.086% active | AID 743247;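 active means mean inhibition across replicates of 30% or more, regardless of how many single replicates reach that level; inconclusive means mean under 30% yet at least half of replicates reach 30%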
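Material: AH1F fibroblast monolayer depositing Alexa488-labelled fibronectin into matrix / Amount: 10000 AH1F cells per well / Signal: fluorescence 485/525 nm / Medium: DMEM, 2% serum / Compound: single dose, pinned / Incubation: 1 h cell adhesion before compound, then overnight fibronectin incubation / Reagent: Alexa488-FN, 24 nM final / Read-out: inhibition of fibronectin deposition signal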
Large screens that a line does not name were inactive; [ ] = remark or other dose. Shown are actives, neighbours in structure and some others; about 2.5% of the full set was active somewhere.

COC(=O)C[C@@H]1CC[C@H]2[C@H](COc3ccc(NC(=O)c4ccccc4OC)cc3C(=O)N2C)O1	none (no result: AF4-AF9 inh, N-glyco inh)
COCC1=C2[C@@H](CCc3ccccc3)OB(O)C[C@@H]2n2c(=O)n(-c3ccccc3)c(=O)n2C1	none (no result: N-glyco inh, PAX8 inh HTS, FN deposition inh)
Cc1ccc(C(=O)Nc2ccccc2C(=O)NCc2ccco2)cc1	none (no result: HIV Env fusion)
CCc1ccc(C(C(=O)NC2CCCC2)N(C(=O)/C=C/C(=O)Nc2cc(C)on2)c2ccccc2C)cc1 (stereo not given)	HIV Env fusion 77 (no result: AF4-AF9 inh, EWS-Fli inh)
C[C@@H]1CN([C@@H](C)CO)C(=O)Cc2cc(NC(=O)CCC(F)(F)F)ccc2O[C@H]1CN(C)Cc1ccc(-c2ccccc2)cc1	PAX8 inh HTS 100 (no result: N-glyco inh, FN deposition inh)
CO[C@H]1/C=C/O[C@@]2(C)Oc3c(C)c(O)c4c(O)c(c(C=NN5CCN(C)CC5)c(O)c4c3C2=O)NC(=O)/C(C)=C\C=C\[C@H](C)[C@H](O)[C@@H](C)[C@@H](O)[C@@H](C)[C@H](OC(C)=O)[C@@H]1C	AF4-AF9 inh 31
COc1ccccc1-c1ccc2c(c1)C(C)(Cc1ccc(OC(F)(F)F)cc1)C(=O)N2 (stereo not given)	HIV Env fusion inconclusive
COc1ccc2[nH]c(C(=O)N3CCN(Cc4ccccc4)CC3)cc2c1OC	N-glyco inh 45
COc1ccc2nc(SCC(=O)NC3CCCC3)c(C)cc2c1	EWS-Fli inh 55
COc1ccc(S(=O)(=O)N2CCOc3ccccc32)cc1	EWS-Fli inh 56
COc1cc(-c2noc(C)c2C#Cc2ccc(N)cc2)cc(OC)c1OC	EWS-Fli inh inconclusive, PAX8 inh HTS 75 (no result: FN deposition inh)
C[C@@H]1CN([C@H](C)CO)C(=O)Cc2cc(NC(=O)Cn3cnnn3)ccc2O[C@@H]1CN(C)Cc1ccc(C(=O)Nc2ccccc2N)cc1	none (no result: HIV Env fusion, N-glyco inh, FN deposition inh)
O=C(O)CSc1nc(-c2ccccc2)c(-c2ccccc2)[nH]1	none
CC1(C)Cc2ccccc2C(/C(=N\Nc2cccc(Cl)c2)C(N)=O)=N1	HIV Env fusion 82 (no result: AF4-AF9 inh, EWS-Fli inh, FN deposition inh)
O=C(CSc1nc(-c2ccccc2)c(-c2ccccc2)[nH]1)N1CCN(S(=O)(=O)c2ccccc2)CC1	HIV Env fusion 84.3 (no result: AF4-AF9 inh, EWS-Fli inh)
CCCNC(=O)C[C@H]1CC[C@@H]2[C@@H](COc3ccc(NC(=O)c4ccc(C(F)(F)F)cc4)cc3C(=O)N2C)O1	none (no result: HIV Env fusion, N-glyco inh)
O=C(N/N=C/c1cc(Cl)ccc1O)C(=O)Nc1ccccc1OC(F)(F)C(F)F	PAX8 inh HTS 70.4 (no result: FN deposition inh)
Cc1ccc(S(=O)(=O)[N-]c2nc3ccccc3nc2-n2cc[n+](Cc3ccccc3)c2)cc1	N-glyco inh 42.8
O=C(C[C@@H]1CC[C@@H]2[C@H](COC[C@H](O)CN2S(=O)(=O)c2cccc(Cl)c2)O1)Nc1ccc(-c2ccccc2)cc1	PAX8 inh HTS 94 (no result: HIV Env fusion, N-glyco inh)
COCCN(C(=O)COC(=O)/C=C/c1ccc2ccccc2n1)c1c(N)n(Cc2ccccc2)c(=O)[nH]c1=O	PAX8 inh HTS 64 (no result: EWS-Fli inh, FN deposition inh)
COCCn1c(SCC(=O)Nc2ccccc2OC)nc2c([nH]c3ccccc32)c1=O	HIV Env fusion 92.3 (no result: EWS-Fli inh, FN deposition inh)
COc1cccc(S(=O)(=O)Nc2ccc3c(c2)[C@@H]2C[C@H](CC(=O)NCc4ccccc4F)O[C@@H](CO)[C@@H]2O3)c1	none (no result: N-glyco inh, FN deposition inh)
CC[C@@H]1CC=C[C@H]2[C@H]1C(=O)N(Cc1ccccc1)[C@H]2c1ccoc1	N-glyco inh 38 (no result: HIV Env fusion, AF4-AF9 inh, EWS-Fli inh, PAX8 inh HTS, FN deposition inh)
CCCN(C)C[C@H]1OCCCC[C@H](C)Oc2ccc(NS(=O)(=O)c3ccc(F)cc3)cc2C(=O)N([C@@H](C)CO)C[C@@H]1C	PAX8 inh HTS 69 (no result: N-glyco inh)
CC(C)[C@H](CO)Nc1nc(NCc2ccc(S(N)(=O)=O)cc2)c2ncn(C(C)C)c2n1	PAX8 inh HTS 69 (no result: AF4-AF9 inh)
CO[C@H]1CN(C)C(=O)c2ccc(NS(=O)(=O)CC(F)(F)F)cc2OC[C@H](C)N(C)C[C@@H]1C	none (no result: HIV Env fusion, N-glyco inh)
OC[C@@H]1[C@H](c2ccc(-c3ccc(F)cc3)cc2)[C@@H]2CN(CCC(F)(F)F)CCCCN12	PAX8 inh HTS 93 (no result: HIV Env fusion, N-glyco inh, EWS-Fli inh, FN deposition inh)
Cc1noc(C)c1S(=O)(=O)Nc1ccc2c(c1)C(=O)N([C@H](C)CO)C[C@H](C)[C@@H](CN(C)Cc1ccc(C(=O)Nc3ccccc3N)cc1)O2	none (no result: HIV Env fusion, N-glyco inh)
COCCn1c(SCC(=O)NC(=O)NC(C)(C)C)nc2ccccc21	HIV Env fusion 123 (no result: AF4-AF9 inh, EWS-Fli inh, PAX8 inh HTS, FN deposition inh)
Oc1ccc(C=NNc2ccccn2)c(O)c1	HIV Env fusion 69, AF4-AF9 inh 42
CC1=CC(=O)C=CC1=Nc1ccc(N(C)C)cc1	AF4-AF9 inh 91
O=C(Nc1ccn(Cc2ccccc2F)n1)c1ccc(COc2ccccc2Cl)cc1	HIV Env fusion 59.5 (no result: AF4-AF9 inh, EWS-Fli inh, PAX8 inh HTS)
CCOc1ccc2c(c1)C(=O)c1cc(OCC(=O)O)ccc1-2	none
C[C@H]1CN([C@@H](C)CO)C(=O)Cc2cc(NC(=O)CCN3CCOCC3)ccc2O[C@H]1CN(C)Cc1ccc(C(F)(F)F)cc1	EWS-Fli inh 60 (no result: N-glyco inh, FN deposition inh)
Cc1cc2c(=Cc3ccc(N(C)C)cc3)c3ccccc3n2[n+]1C	AF4-AF9 inh 30, N-glyco inh 66 (no result: PAX8 inh HTS)
Cc1ccc(S(=O)(=O)Nc2ccc3c(c2)CC(=O)N([C@@H](C)CO)C[C@H](C)[C@@H](CN(C)C(=O)Nc2ccc(C(F)(F)F)cc2)O3)cc1	PAX8 inh HTS 88 (no result: N-glyco inh, FN deposition inh)
C[C@H]1CN([C@@H](C)CO)C(=O)Cc2cc(NC(=O)C3CCCCC3)ccc2O[C@H]1CN(C)C(=O)NC1CCCCC1	none (no result: HIV Env fusion, N-glyco inh, FN deposition inh)
CCN(C(=O)COC(=O)/C=C/c1nc2ccccc2s1)c1c(N)n(Cc2ccccc2)c(=O)[nH]c1=O	none (no result: HIV Env fusion)
CSc1sc(-c2ccnc(SCC(=O)C(C)(C)C)n2)c2c1C(=O)CC(C)(C)C2	HIV Env fusion 65
C[C@H]1CN([C@@H](C)CO)C(=O)Cc2cc(NC(=O)Nc3ccc(C(F)(F)F)cc3)ccc2O[C@H]1CN(C)C(=O)Nc1ccc(C(F)(F)F)cc1	PAX8 inh HTS 86 (no result: N-glyco inh, FN deposition inh)
O=C(C[C@H]1CC[C@H]2[C@@H](COC[C@@H](O)CN2Cc2ccc(Oc3ccccc3)cc2)O1)N1CCc2ccccc2C1	PAX8 inh HTS 105 (no result: N-glyco inh)
CCCCN(C(=O)c1cc(S(=O)(=O)N2CCOCC2)ccc1N1CCOCC1)c1ccccc1	none
COc1ccc(-c2ccc3n(c2=O)C[C@H]2[C@H](CO)[C@@H](C(=O)N(C)C)N(CC4CCCC4)[C@@H]32)cc1	PAX8 inh HTS inconclusive (no result: N-glyco inh, FN deposition inh)
CC(=O)N(Cc1c(C)nn(-c2ccccc2)c1Cl)c1ccc(Cl)cc1	none (no result: AF4-AF9 inh, EWS-Fli inh)
CNC(=O)C[C@H]1CC[C@H]2[C@H](COc3ccc(NC(=O)NCc4ccccc4)cc3C(=O)N2C)O1	none (no result: AF4-AF9 inh, N-glyco inh)
O=C(C[C@@H]1C[C@@H]2c3cc(NC(=O)C4CCC4)ccc3O[C@@H]2[C@@H](CO)O1)NCC(F)(F)F	HIV Env fusion 89.7[16.7 µM] (no result: N-glyco inh)
Cc1c(Nc2cc(Cl)c3nonc3c2[N+](=O)[O-])c(=O)n(-c2ccccc2)n1C	PAX8 inh HTS 106.7
CC(C)(C)C(=O)Nc1cc2nn(-c3ccccc3)nc2cc1Cl	PAX8 inh HTS 74 (no result: AF4-AF9 inh, EWS-Fli inh, FN deposition inh)
Cc1cc(C)n(-c2nc3ccccc3nc2N2CCN(S(=O)(=O)c3ccc(F)c(C)c3)CC2)n1	none (no result: HIV Env fusion, PAX8 inh HTS, FN deposition inh)
O=C(Nc1ccccc1C(=O)NC(Cc1ccccc1)C(=O)O)c1ccccc1 (stereo not given)	none
CC1CCC(C(C)C)C(OC(=O)Cn2c(-c3ccc(F)cc3)[n+](C)c3ccccc32)C1 (stereo not given)	HIV Env fusion 65.5, PAX8 inh HTS 94.2
